An excerpt weighted towards active compounds, which were near 2.5% of everything screened.
MEKK3 PB1 HTS: modulators (inhibitors or enhancers) of MEK5 binding to human MEKK3 PB1 domain; Q99759; bead-based flow cytometry, Alexa488-MEK5 binding to MEKK3; actives lie on both sides; 0 = blocked by unlabeled MEK5, 100 = vehicle; binding response (% of control), % at 10 µM; 1.4% of 290,000 active; AID 1529;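 active = binding response more than 3 SD above or below the average of its plate-row segment, actives on both sides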;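 also: Alexa488 bead fluorescence after subtracting the streptavidin-only scavenger bead signal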
UCH37 DUB inh: inhibitors of human deubiquitinating enzyme UCH37 | AID 588478 | 0.33% of 330,000 active | inhibition, % (no concentration beside the values) | purified proteasome/UCH37, Ub-AMC cleavage fluorescence | Q9Y5K5;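 active = mean inhibition over replicate wells above about 20%, limit read from the data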
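Test system – human UCH37 enzyme supplied as purified proteasome complex · Incubation – 30 min preincubation with enzyme, 25 min cleavage at room temperature · Detection – AMC fluorescence from Ub-AMC cleavage, excitation 355 nm, emission 460 nm · Benchmarks – no-proteasome wells (full inhibition) and compound-free wells (no inhibition)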
Rce1 inh: blocks yeast Ras-converting enzyme; 0.27% of 290,000 active; calls only; AID 2563; yeast membranes, quenched prenylated peptide cleavage fluorescence;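 active = fall in fluorescence gain of 50% or more versus controls, with final raw signal at or below 3038400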
T cell HTS: T cell immune modulation candidate. 2C CD8+ T cell-vesicle binding, flow cytometry; hits give low values. response (vesicle binding), % at 7 µM. 0.068% of 330,000 active. AID 2052;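 active = response, share of CD8 T cells binding vesicles, and their 90th percentile fluorescence all below set limits, cut at about 80% in these data, passing the limit was not always enough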;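 also: values below 100% mean blocked vesicle binding to the CD8+ T cells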
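Material: murine 2C transgenic CD8+ T lymphocytes / Also added: QL9-peptide-loaded Drosophila micro-vesicles bearing Ld, ICAM-1 and B7-1 / Schedule: binding step 1.5 h, 37 °C, antibody labelling 20 min, ice / Signal: flow cytometry, PE anti-B7-1 (FL2) versus Alexa647 anti-CD8 (FL8), PFA-fixed / Evaluation: percent CD8+ FL2 mean versus row control / Benchmarks: naked versus QL9-loaded vesicles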
MEKK2mut PB1 HTS: signal of MEK5 binding to mutant human MEKK2 PB1 domain. percent response, % at 10 µM. 0.35% of 290,000 active. AID 1530. bead flow cytometry, Alexa488-MEK5 binding to MEKK2 mutant; in the data active = percent response above about 24%, passing the limit was not always enough
MEKK2 WT-MEK5: raises or lowers MEK5 binding to wildtype human MEKK2 PB1 domain. Q9Y2U5. bead flow cytometry, Alexa488-MEK5 binding to MEKK2 WT; actives lie on both sides. binding response (% of control), % at 10 µM. 1.1% of 290,000 active. AID 1531; in the data active = binding response below about 67% or above about 130%
Hits are given with their value; – = inactive; · = no result shown; + = active, no number; [ ] = another dose, or the depositor's remark.

SMILES	MEKK3 PB1 HTS	UCH37 DUB inh	Rce1 inh	T cell HTS	MEKK2mut PB1 HTS	MEKK2 WT-MEK5
Cc1c(C)n(C)c2ccc(C(=O)NCCCN3CCCCC3)cc12	–	–	–	–	25	154
O=C(NN=Cc1cccs1)c1ccccc1-n1cccc1	·	–	·	·	·	·
CCNc1nc(C)c(CN(C(C)=O)c2ccccc2)nc1C#N	–	–	+	–	–	–
CCOc1ccccc1NC(=O)Cn1c(=O)n(-c2ccccc2)c(=O)c2oc3ccccc3c21	–	–	–	–	–	5.0
O=C(Nc1ccccc1-c1nc2ccccc2[nH]1)c1ccc(N2C(=O)CCC2=O)cc1	–	–	+	–	–	–
Cc1ccc(S(=O)(=O)Oc2ccccc2C=NN=C(N)N)cc1	·	–	·	·	·	·
COc1ccc(C=NNC(=O)c2cc3cc(OC)c(OC)cc3[nH]2)cc1	·	–	·	·	·	·
O=C(O)c1[nH]c2ccccc2c1CC(=O)N1CCOCC1	–	–	–	–	–	–
CCN(CC)CCN(C(=O)c1ccc(S(=O)(=O)N(CC)c2ccccc2)cc1)c1nc2c(OC)ccc(OC)c2s1	–	–	–	–	28	157
Cc1ccccc1NC(=O)NC(N)=O	–	–	–	–	–	-4.0
COc1ccc(NS(=O)(=O)c2ccc3oc(=O)c4[nH]c(=O)c(=O)n(C)c4c3c2)cc1	–	–	+	–	–	–
CCC1CCCCN1CCCNC(=O)c1ccc2c(c1)c(C)c(C)n2C (stereo not drawn)	–	–	–	–	–	158
NC(=O)Cn1c(=O)n(-c2ccccc2)c(=O)c2oc3ccccc3c21	–	–	–	–	–	–
Cc1ccccc1NC(=O)c1cc[n+]([O-])cc1	–	–	–	–	–	169
CCC1=Nc2cc(C(=O)NCCN3CCCC3)ccc2Sc2ccccc21	–	–	–	–	–	135
O=C(COC(=O)c1ccc(S(=O)(=O)N2CCOCC2)cc1)Nc1ccccc1OC(F)F	·	–	·	0.0	·	·
CC(=O)n1cc(C=NNC(N)=S)c2ccccc21	·	–	·	·	·	·
CCc1ccc(S(=O)(=O)N=C2C=C(Sc3ncn[nH]3)C(=O)c3ccccc32)cc1	·	80	·	·	·	·
CN(C)CCN(C(=O)c1ccc(C(=O)c2ccccc2)cc1)c1nc2cc3c(cc2s1)OCO3	–	–	–	–	–	140
COc1ccccc1C=NNC(=O)C(NC(=O)c1ccccc1)=C(C)C	·	–	·	·	·	·
O=C(O)CC(C(=O)O)N1C(=O)/C(=C/C=C/c2ccco2)SC1=S (stereo not drawn)	–	21.1	–	–	–	–
CCN(CC)CCCNC(=O)CCc1c(C)n(CC)c2cc(-c3ccccc3OC)nn2c1=O	–	–	+	–	–	–
O=C1CN(S(=O)(=O)c2ccc([N+](=O)[O-])cc2)CC(=O)N1	–	–	+	–	–	–
O=C(NN=Cc1ccc2c(c1)OCO2)c1ccc(NC(=O)c2ccccc2Cl)cc1	·	–	·	·	·	·
CCC1CCCCN1CCCNC(=O)c1ccc2c(c1)c(C)c(C)n2CC (stereo not drawn)	–	–	–	–	–	50
SMILES	MEKK3 PB1 HTS	UCH37 DUB inh	Rce1 inh	T cell HTS	MEKK2mut PB1 HTS	MEKK2 WT-MEK5
CCS(=O)(=O)Nc1c(C(=O)O)[nH]c2ccccc12	–	–	+	–	–	–
CC[C@H](C)[C@@H](CNC)NC[C@@H](Cc1ccc(O)cc1)NCC(C)(C)C	–	–	–	–	–	–
COc1cc(O)c(CCO)c2c1C(=O)C[C@@H](C)O2	–	–	–	–	–	-9.0
Cc1c(C(=O)N(Cc2ccccc2)C(C)C)cnn1-c1ccccc1	–	–	–	–	–	–
COc1ccc(C(C#N)Nc2ccccc2OC)cc1 (stereo not drawn)	–	–	–	–	–	–
CN(c1ccccc1)c1ccc(/C=N/NC(=O)CC#N)cc1	–	·	+	–	–	–
Cc1[nH]c2ccccc2c1C=NNS(=O)(=O)c1ccccc1	·	–	·	·	·	·
C=CCOc1ccc(C2NC(=S)NC(c3ccccc3)=C2C(C)=O)cc1OC (stereo not drawn)	–	–	–	27	–	–
CSCCC(NC(=O)c1cccc(S(=O)(=O)N2CCOCC2)c1)C(=O)Nc1ccc(F)cc1 (stereo not drawn)	–	–	–	–	–	–
COc1cccc(C=NNC(=S)NC2CC3CC2C2C=CCC32)c1O (stereo not drawn)	·	–	·	·	·	·
